The list is not random: actives were taken first. Their share in the collection is about 3%.
Beta2AR agonist: agonists of human beta-2 adrenergic receptor inducing internalization; P07550; 0.43% of 340,000 active; Am2.2-beta2AR cells, FAP receptor internalization, flow cytometry; response, % (test concentration not listed);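 active = response above a set limit, near 3 SD of response in nonfluorescent compounds, cut at about 42% in these data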
Target sequence (P07550 whole entry, looked up): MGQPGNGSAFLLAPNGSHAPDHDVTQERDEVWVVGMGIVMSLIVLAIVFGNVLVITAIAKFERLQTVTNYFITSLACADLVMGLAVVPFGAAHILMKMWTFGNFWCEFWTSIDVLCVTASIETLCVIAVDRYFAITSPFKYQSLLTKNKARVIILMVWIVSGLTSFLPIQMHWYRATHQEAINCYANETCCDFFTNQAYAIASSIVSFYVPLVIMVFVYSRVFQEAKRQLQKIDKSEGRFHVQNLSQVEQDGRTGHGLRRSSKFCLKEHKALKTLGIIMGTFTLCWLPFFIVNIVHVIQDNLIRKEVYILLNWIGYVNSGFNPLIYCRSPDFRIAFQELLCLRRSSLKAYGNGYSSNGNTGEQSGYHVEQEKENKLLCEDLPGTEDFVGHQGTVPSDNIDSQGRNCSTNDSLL
MC4R ag barr: activates human MC4R beta-arrestin recruitment. U2OS MC4R beta-arrestin complementation, luminescence; percent of melanotan II response, DMSO zero. 0.98% of 360,000 active. activation, % at 8.9 µM;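 active = activation above a per-plate cutoff, the mean activation of sample wells on that plate plus 3 SD, cut at about 8% in these data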
PfG6PD inh: PfG6PD (Plasmodium falciparum) enzyme inhibition | PfGluPho enzyme, NADPH resazurin-diaphorase fluorescence | inhibition, % at 20 µM | 0.78% of 350,000 active;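 active = inhibition reaching at least a set limit at 20 µM in the primary screen, cut at about 59% in these data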;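 note: 0% = DMSO wells with substrate and 100% = DMSO wells lacking glucose-6-phosphate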
ABHD5-PLIN5 inh: inhibitors of human ABHD5-perilipin-5 interaction. Q00G26+Q8WTS1. AID 602281. inhibition, % at 4 µM. Split G. princeps luciferase complementation, luminescence, 4 h. 0.78% of 360,000 active;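 active = inhibition above the mean inhibition across every tested compound plus 3 SD, cut at about 22% in these data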;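 note: 0% = DMSO only wells and the 100% control is not disclosed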
MC4R antag cAMP: antagonists of human melanocortin 4 receptor (MC4R); MC4R-expressing cells, MTII-stimulated cAMP, LANCE TR-FRET; AID 540295; 0.48% of 360,000 active; inhibition, % at 6.5 µM;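 active = inhibition above its plate's cutoff, the mean of tested wells on that plate plus 3 SD, cut at about 29% in these data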;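 note: 0% = Melanotan II alone and 100% = Melanotan II plus saturating MCL0020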
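System: U2OS-MC4R stable cell line; Technique: Eu-cAMP/anti-cAMP TR-FRET, emission 671 nm; Repeats: single well per compound; Also added: Melanotan II; Dosing: one concentration, 6.5 µM nominal; Schedule: 30-min compound, 1-h challenge, 1-h detection, room temperature.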
MC4R barr conf: human MC4R beta-arrestin agonism confirmation; AID 602192; U2OS MC4R beta-arrestin recruitment, luminescence; scaled DMSO 0%, Melanotan II 100%; shares compounds with MC4R ag barr; 31% of 2,400 active; activation, % at 8.9 µM;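 active = mean activation across replicates above the hit cutoff set in the earlier primary screen, cut at about 8% in these data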
MOR-DOR barr ag: activates mu-delta opioid heterodimer, MC4R agonist counter-screen. shares compounds with MC4R ag barr. U2OS PathHunter beta-arrestin, beta-gal luminescence; percent of deltorphin B response, DMSO zero. activation, % at 9.2 µM. 5.8% of 2,400 active. AID 602194;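 active = mean activation across replicates exceeds the hit threshold derived in the earlier primary screen, cut at about 18% in these data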;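 note: 100% = deltorphin B at 0.9 µM final and 0% = DMSO alone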
ABHD5 PLIN5 conf: ABHD5-PLIN5 interaction inhibition, confirmed. shares compounds with ABHD5-PLIN5 inh. 67% of 2,200 active. inhibition, % at 4 µM. AID 651612. biochemical ABHD5-PLIN5 interaction, luminescence; in the data active = inhibition above about 23%;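 note: 0% = DMSO vehicle wells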
HNF4 counter: counter-screen for ABHD5-PLIN5 inhibitors: HNF4 split-luciferase. shares compounds with ABHD5-PLIN5 inh. HNF4 dimerization, luminescence, biochemical. inhibition, % at 4 µM. 77% of 2,200 active;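 active = mean inhibition across replicate wells exceeding the computed hit threshold, cut at about 13% in these data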;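 note: light from luciferase halves that rejoin when HNF4 fusion proteins dimerize; 0% = DMSO only wells and the 100% control is not given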
Numbers without * were called inactive; . = no result given.

SMILES	Beta2AR agonist	MC4R ag barr	PfG6PD inh	ABHD5-PLIN5 inh	MC4R antag cAMP	MC4R barr conf	MOR-DOR barr ag	others
CC(C)(C)c1ccc(OCc2ccc(C(=O)N/N=C/c3ccc(O)c(O)c3)cc2)cc1	7	25*	-2	-1	6	9.8*	6
O=C(CC1C(=O)NCCN1Cc1c(F)cccc1Cl)NCCCOc1cccnc1 (configuration not stated)	-5	1	-17	6	2	.	.
O=C(CSc1ccc(C(F)(F)F)cc1[N+](=O)[O-])Nc1ccc2ccccc2c1	1	11*	7	-8	-1	8	6
COc1ccc(/C=C2\SC(=S)N(CCC(=O)Nc3ccc(C(=O)O)cc3)C2=O)cc1	9	-2	-2	1	4	.	.
COCCN(Cc1cc2cc(C)c(C)cc2nc1Cl)C(=O)N1CCOCC1	-10	-3	-6	-4	0	.	.
COc1ccc(/C=C2/SC(=S)N(Cc3ccccc3)C2=O)cc1O	6	12*	4	5	7	8	5
CCNC(=O)c1cc(S(=O)(=O)N2CCSCC2)ccc1OC	-12	-1	-6	2	1	.	.
Cc1cc(NC(=O)Cc2csc(-c3ccccc3)n2)ccc1Br	-3	15*	11	-6	15	3	7
COc1cccc(-c2cnc3c(NC=O)cc(-c4ccoc4)cn23)c1	.	44*	.	26*	-2	34*	0	ABHD5 PLIN5 conf=30*;HNF4 counter=37*
Cc1ccc(NC(=O)/C(C#N)=C/c2ccc(Sc3nc(C)cc(C)n3)o2)cc1	-7	23*	19	-1	18	6	22*
COc1ccc(/C=C2\SC(=S)N(CCCC(=O)Nc3ccc(O)cc3)C2=O)cc1	8	17*	7	13	27	10*	2
CC1(C)CC(N=c2cc(-c3ccccc3)oc3ccc(Cl)cc23)CC(C)(C)N1	40	24*	-18	29*	14	6	10	ABHD5 PLIN5 conf=6;HNF4 counter=10
O=C(CSc1nnc(COc2ccccc2)o1)N1CCN(c2ccccc2)CC1	-5	1	7	6	26	.	.
CN(C)C(=O)c1cccc(-c2cnc3c(NC=O)cc(-c4ccccc4Cl)cn23)c1	.	9.8*	.	24*	-18	8.9*	3	ABHD5 PLIN5 conf=20;HNF4 counter=12
O=C1CC(NS(=O)(=O)c2cccnc2)CN1c1cccc(F)c1 (configuration not stated)	5	-1	14	4	14	.	.
COc1ccc(-n2ncc(C(C)NS(=O)(=O)c3cc(F)ccc3C)c2C)cc1 (configuration not stated)	-2	-1	9	-7	-4	.	.
CC1CCC(C(C)C)C(OC(=O)Cn2c(-c3ccc(Cl)cc3)[n+](C)c3ccccc32)C1 (configuration not stated)	19	28*	1	34*	-1	8	9	ABHD5 PLIN5 conf=15;HNF4 counter=4
CCc1ccc(OCc2nnc(SCC(=O)N3CCN(c4ccccc4)CC3)o2)cc1	0	17*	2	-2	9	6	20*
COC(=O)C1=C(C)N(Cc2ccccc2)C(=NCC(C)C)N[C@H]1c1cccc(C(F)(F)F)c1	34	16*	12	24*	8	18*	23*	ABHD5 PLIN5 conf=14;HNF4 counter=2
CC(=O)Nc1ccc(NC(=O)CN2CCN(c3cccc(C(F)(F)F)c3)CC2)cc1	-7	2	2	0	8	.	.
COc1ccc(NC(=O)C2(C)Cc3c(-c4cccc(C(F)(F)F)c4)ccnc3O2)cn1 (configuration not stated)	.	0	.	1	-6	.	.
CN(C)CCOc1ccc(-c2c(-c3ccccc3)sc3ccccc23)cc1	10	23*	10	29*	15	38*	17	ABHD5 PLIN5 conf=18;HNF4 counter=-4
COC(=O)C1=C(C)N(Cc2ccccc2)C(=NCC(C)C)N[C@H]1c1cccc(F)c1	31	0	-2	9	2	.	.
Cc1ccc2sc(N(CCN(C)C)C(=O)c3ccc4ccccc4c3)nc2c1C	0	-1	5	6	5	.	.
Cc1ccc(-c2nc3ccccc3s2)cc1NC(=O)c1cc(-n2cnnc2)ccc1Cl	10	11*	-17	0	14	0	3
SMILES	Beta2AR agonist	MC4R ag barr	PfG6PD inh	ABHD5-PLIN5 inh	MC4R antag cAMP	MC4R barr conf	MOR-DOR barr ag	others
Cn1c(=O)c2c(SCC(=O)N3CCOCC3)nc(-c3ccccc3Cl)nc2n(C)c1=O	-6	-2	0	1	-1	.	.
CC(=O)Nc1cccc(NC(=O)CSc2ccc(C(F)(F)F)cc2[N+](=O)[O-])c1	-13	-1	15	3	3	.	.
O=C1CCC(=O)N1CCSC(=S)N1CCSCC1	-3	-3	-13	-4	-9	.	.
Cc1ccc2sc(N(CCCN(C)C)C(=O)CN3C(=O)c4ccccc4C3=O)nc2c1C	2	18*	4	31*	-3	19*	9	ABHD5 PLIN5 conf=23*
O=C(N/N=C/c1cccc(O)c1)c1ccc(COc2ccccc2Br)cc1	4	13*	6	-7	2	6	3
CCOc1cc(C(=S)N2CCOCC2)ccc1OC(=O)/C=C/c1ccc(OC)c(OC)c1	13	11*	-6	8	6	0	2
CC(=O)c1cc2c(cc1NC(=O)CN1CCN(c3cccc(C(F)(F)F)c3)CC1)OCO2	3	16*	11	1	3	-2	3
Cc1cc(C)cc(OCc2nnc(SCC(=O)N3CCN(c4ccccc4)CC3)o2)c1	-5	10.0*	-37	7	0	4	12
Cc1ccc(C)c(NC(=O)Cc2csc(-c3ccccc3)n2)c1	-6	1	9	4	6	.	.
O=C(COC(=O)C1(c2ccccc2F)CCCC1)NCc1cccs1	6	-1	-2	3	-1	.	.
COc1ccc(/C=C2/SC(=S)N(CCCC(=O)Nc3ccc(O)cc3)C2=O)cc1	13	12*	6	2	5	7	4
COc1ccc(/C=C2\SC(=S)N(CCC(=O)Nc3cccc(O)c3)C2=O)cc1	2	21*	-11	7	-3	3	4
COCCNC(=O)C1CCCN(C(=O)c2nc3ccccc3s2)CC1 (configuration not stated)	.	-1	.	1	2	.	.
CC(=O)c1ccc(-c2cnc3c(NC=O)cc(-c4cccc(C(=O)N(C)C)c4)cn23)cc1	.	3	.	4	-1	.	.
